From ChEMBL document CHEMBL1153564 (Antimicrob Agents Chemother, 2008) come the findings set out here.

Values after ≈ are worked out from the molar mass of the structure shown. Active and inactive are the calls of the source. Starred links: 1 amine or outer side, 2 acyl side, 3 side chain; linkers in the order of their positions; H or OH if unused. Positions of bridges follow the written chain, without caps; N, C: chain ends. Non-standard residues stand in square brackets, D forms with d. Residues, ends and D or L forms follow the SMILES beside them. *: point of attachment. pTerphenylCO(4''-OnC5H11) = CCCCCOc1ccc(-c2ccc(-c3ccc(C(=O)*)cc3)cc2)cc1; Orn(4R-OH,5R-OH) = O=C([C@H](C[C@@H](O)[C@@H](O)N[*:3])N[*:1])[*:2]; hTyr(3S-OH,4S-OH) = N[C@H](C(=O)O)[C@H](O)[C@@H](O)c1ccc(O)cc1; Pro(3S-OH,4S-Me) = C[C@H]1CN[C@H](C(=O)O)[C@H]1O; Hyp = O=C(O)[C@@H]1C[C@@H](O)CN1

Series [1] concerns Candida albicans. The series can be described thus: Antifungal activity against Candida albicans 580 infected in neutropenic ICR/Swiss mouse candidiasis model assessed as dose required for 1-log10 reduction in […] per kidney administered intraperitoneally every 24 hrs up to 4 days measured per 24 hrs. It is filed as functional. In outline: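 Neutropenic mice (cyclophosphamide sc on days −4, −1 and +2) were infected iv 2 h before therapy. Five total doses from 0.078 to 20 mg/kg/24 h were given ip q24h for 4 days, three mice per regimen. Kidney CFU were measured at the end of therapy. Static and 1-log-kill doses were derived from a Hill sigmoid dose-effect fit.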

Series [2] deals with Nakaseomyces glabratus. The series can be described thus: Antifungal activity against Candida glabrata 5376 infected in neutropenic ICR/Swiss mouse candidiasis model assessed as reduction of […] in kidney at 5 mg/kg, ip administered 2 hrs postinfection as single dose measured after 96 hrs post dosing by time-kill assay. It counts as functional, organism-based. Also on record: dose 5 mg/kg. A digest of the protocol: (§1)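 Neutropenic mice were infected i.v. and 2 h later given a single i.p. dose (1.25, 5 or 20 mg/kg). Groups of three treated and three control mice were killed at intervals over 96 h, and kidney CFU were counted on SDA (limit 100 CFU/ml). The post-antifungal effect is t − c: the time for a 1 log10 CFU/kidney increase once serum levels fall below the MIC in treated mice, minus the same time in controls.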

Series [3] deals with Nakaseomyces glabratus. The series can be described thus: Antifungal activity against Candida glabrata 5376 infected in neutropenic ICR/Swiss mouse candidiasis model assessed as dose required to maintain […] of 3.71 +/- 0.21 log10CFU per kidney administered intraperitoneally once every 96 hrs measured per 96 hrs.
Series [4] concerns Candida albicans. The series can be described thus: Antifungal activity against Candida albicans K-1 infected in neutropenic ICR/Swiss mouse candidiasis model assessed as reduction of […] in kidney at 5 mg/kg, ip administered 2 hrs postinfection as single dose measured within 1 to 4 hrs post dosing by time-kill assay. It is filed as functional, organism-based. More on the design: dose 5 mg/kg. In outline:
(§2)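 Single ip dose (20, 5 or 1.25 mg/kg) given 2 h after iv infection of neutropenic mice with K-1. Three treated and three control mice were sampled at intervals over 96 h for kidney CFU. PAFE is the time for treated burden to rise 1 log10 after serum levels fall below MIC, minus the same time in controls. Free drug was taken as 1%.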

In series [5] the test system is Nakaseomyces glabratus. In words: Antifungal activity against Candida glabrata 5376 infected in neutropenic ICR/Swiss mouse candidiasis model assessed as suppression of fungal regrowth at 1.25 mg/kg, ip administered 2 hrs postinfection as single dose by time-kill assay. It is filed as functional, organism-based. More on the design: dose 1.25 mg/kg. A digest of the protocol: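 Single ip dose of 1.25, 5 or 20 mg/kg given 2 h after iv infection of neutropenic mice. Groups of 3 treated and 3 control mice sampled at 1–24 h intervals over 96 h. Kidney homogenates plated on SDA, 24 h at 35°C. PAFE = time for treated burden to rise 1 log10 CFU/kidney after serum level fell below MIC, minus the same time in controls.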

Series [6] concerns Candida albicans. The series can be described thus: Antifungal activity against Candida albicans K-1 assessed as complete growth inhibition after 24 hrs by CLSI end point method. It is filed as functional. Particulars: K-1, 24 h. In outline:
(§3)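 CLSI M27-A2 broth dilution. Two end points read against the drug-free control well: partial inhibition (CLSI end point) and complete inhibition. Run in duplicate on four separate occasions; value is the mean. Drug stock in DMSO, diluted in 0.9% NaCl.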

Series [7] concerns Candida albicans. The series can be described thus: Antifungal activity against Candida albicans 98-210 assessed as partial growth inhibition after 24 hrs by CLSI end point method. It counts as functional. Particulars: 98-210, 24 h. A digest of the protocol:
as §3

Series [8] relates to Nakaseomyces glabratus. The series can be described thus: Antifungal activity against Candida glabrata 33616 assessed as complete growth inhibition after 24 hrs by CLSI end point method. It counts as functional. Particulars: Nakaseomyces glabratus, 33616, 24 h. A digest of the protocol: (§4)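 Two end points were read against the drug-free control well: partial growth inhibition (the CLSI end point) and complete inhibition. Run in duplicate on four separate occasions; the value is the mean. Drug stock was made in DMSO and diluted in 0.9% NaCl.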

Series [9] concerns Mus musculus. In words: Cmax in serum of neutropenic ICR/Swiss mouse candidiasis model at 20 mg/kg, ip up to 4 hrs by reverse-phase high-pressure liquid chromatography. Particulars: in vivo. More on the design: dose 20 mg/kg, route intraperitoneal. It is filed as ADME, organism-based. In outline: (§5)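 Infected neutropenic ICR/Swiss mice given single ip doses (5, 20 or 80 mg/kg; 0.2 ml); serum from three isoflurane-anaesthetised mice at 1, 4, 8, 12, 24 and 48 h, stored at −80°C, assayed by reverse-phase HPLC with fluorescence detection, loratadine internal standard, linear 10–50,000 ng/ml. Noncompartmental analysis; half-life by nonlinear least squares.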

Series [10] deals with Candida albicans. The series can be described thus: Antifungal activity against Candida albicans K-1 infected in neutropenic ICR/Swiss mouse candidiasis model assessed as […] burden per kidney administered intraperitoneally every 16 hrs up to 4 days measured per 96 hrs. It is filed as functional. As to conditions: K-1, Kidney, ip. A digest of the protocol:
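Neutropenic mice were infected iv with C. albicans K-1 2 h before therapy. Total doses of 1.25, 5, 20, 80 and 320 mg/kg/96 h were split into 1, 2, 4 or 6 ip doses (q96h, q48h, q24h, q16h), three mice per regimen. Effect is the log10 CFU/kidney relative to untreated controls at 96 h. Static and 1-log doses were taken from a Hill model fit.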

Series [11] concerns Nakaseomyces glabratus. In words: Antifungal activity against Candida glabrata 35315 infected in neutropenic ICR/Swiss mouse candidiasis model assessed as dose required to maintain […] burden of 1.83 +/- 0.54 log10CFU per kidney administered intraperitoneally every 24 hrs up to 4 days measured per 24 hrs. It counts as functional.
Series [12] can be described thus: Elimination half life in serum of neutropenic ICR/Swiss mouse candidiasis model at 80 mg/kg, ip by reverse-phase high-pressure liquid chromatography. It is filed as ADME, organism-based. Particulars: read-out: beta t1/2 (converted). More on the design: dose 80 mg/kg, route intraperitoneal. In outline:
as §5

Series [13] deals with Nakaseomyces glabratus. In words: Antifungal activity against Candida glabrata 5376 infected in neutropenic ICR/Swiss mouse candidiasis model assessed as […] burden per kidney administered intraperitoneally once every 96 hrs measured per 96 hrs. It is filed as functional. As to conditions: Nakaseomyces glabratus, 5376, Kidney, ip. A digest of the protocol:
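Neutropenic ICR/Swiss mice infected i.v. with the strain; therapy began 2 h later. Total doses of 1.25–320 mg/kg/96 h were given i.p. as 1, 2, 4 or 6 doses (q96h, q48h, q24h, q16h), three mice per regimen. Kidney CFU were counted after 4 days. Effect is the change from untreated controls at the end of therapy.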

Series [14] concerns Nakaseomyces glabratus. In words: Antifungal activity against Candida glabrata 570 infected in neutropenic ICR/Swiss mouse candidiasis model assessed as dose required for 1-log10 reduction in […] per kidney administered intraperitoneally every 24 hrs up to 4 days measured per 24 hrs. It counts as functional. A digest of the protocol:
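Neutropenic mouse disseminated candidiasis, with i.p. therapy starting 2 h after i.v. infection. Five total doses of 0.078–20 mg/kg/24 h were given q24h for 4 days, three mice per dose. Kidney CFU were counted at the end and compared with untreated controls. The dose giving a 1 log10 CFU/kidney reduction was derived from the sigmoid Hill dose–effect model.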

Series [15] has as its system Nakaseomyces glabratus. In words: Antifungal activity against Candida glabrata 5376 infected in neutropenic ICR/Swiss mouse candidiasis model assessed as reduction of […] in kidney at 5 mg/kg, ip administered 2 hrs postinfection as single dose measured within 1 to 4 hrs post dosing by time-kill assay. It is filed as functional, organism-based. More on the design: dose 5 mg/kg. In outline: as §1

Series [16] has as its system Candida albicans. The series can be described thus: Antifungal activity against Candida albicans K-1 infected in neutropenic ICR/Swiss mouse candidiasis model assessed as prolongation of fungal growth suppression at 5 mg/kg, ip administered 2 hrs postinfection as single dose by time-kill assay. It counts as functional. As to conditions: route intraperitoneal. A digest of the protocol: as §2

In series [17] the test system is Nakaseomyces glabratus. In words: Antifungal activity against Candida glabrata 5592 assessed as partial growth inhibition after 24 hrs by CLSI end point method. It counts as functional. Particulars: Nakaseomyces glabratus, 5592, 24 h. In outline:
as §4

As for `CCCCCOc1ccc(-c2ccc(-c3ccc(C(=O)N[C@H]4C[C@@H](O)[C@@H](O)NC(=O)[C@@H]5[C@@H](O)[C@@H](C)CN5C(=O)[C@H]([C@@H](C)O)NC(=O)[C@H]([C@H](O)[C@@H](O)c5ccc(O)cc5)NC(=O)[C@@H]5C[C@@H](O)CN5C(=O)[C@H]([C@@H](C)O)NC4=O)cc3)cc2)cc1` [ANIDULAFUNGIN] ({pTerphenylCO(4''-OnC5H11)}-[Orn(4R-OH,5R-OH)]T[Hyp][hTyr(3S-OH,4S-OH)]T[Pro(3S-OH,4S-Me)]; lactam 1-C), the Activity in series [1] was 2.31 mg/kg; in [3], 9.06 mg/kg; in [11], 6.4 mg/kg; in series [14] it was 3.72 mg/kg; in series [16] it was greater than 96 h. The outcome in series [2], in series [4], in series [5] and in [15] was Active. Besides, the MIC was 0.12 µg/mL (≈ 0.105 µM) in [6], 0.015 µg/mL (≈ 0.0132 µM) in [7], 2 µg/mL (≈ 1.75 µM) in series [8] and 0.06 µg/mL (≈ 0.0526 µM) in series [17]. This compound displayed a Cmax in series [9] of 24000 ng/mL. For the same compound, the median effective dose (ED50) in series [10] came to 8.74 mg/kg; in series [13], 8.12 mg/kg. In addition, the half-life in [12] is 24 h.

In general, MIC refers to the smallest concentration in the dilution series that meets the test's criterion for growth inhibition. The Cmax is the peak of the concentration-time curve. By ED50 is commonly meant the midpoint of the dose-response relation.
